Bioassay records: PubChem BioAssay, Sanford-Burnham Center for Chemical Genomics
APJ antag = antagonists of human apelin receptor APJ, primary screen, CHO-K1 cells, beta-arrestin complementation, luminescence | P35414 | inhibition, % at 20 µM | 0.32% of 330,000 active | AID 2521, 2010;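 active means inhibition above about 40% at 20 µM, limit read from the data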;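 further: cells challenged with 10 nM apelin-13 agonist together with compound; plate controls were apelin-13 plus DMSO wells for no effect and DMSO wells lacking apelin-13 for full effect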
EBI2 block = EBI2 receptor antagonists, beta-arrestin recruitment, primary screen, cell-based, luminescence, 7a,25-OHC stimulation, uHTS | 0.81% of 360,000 active | inhibition, % at 5 µM | G-protein coupled receptor 183 (Homo sapiens), P32249 | 7a,25-OHC stimulated; in the data active means inhibition above about 38%;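 further: enzyme fragment complementation signal reports receptor beta-arrestin coupling in cells; 0% = agonist plus DMSO wells and 100% = wells without agonist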
Target sequence (P32249 whole entry, looked up, the tested form may be a part): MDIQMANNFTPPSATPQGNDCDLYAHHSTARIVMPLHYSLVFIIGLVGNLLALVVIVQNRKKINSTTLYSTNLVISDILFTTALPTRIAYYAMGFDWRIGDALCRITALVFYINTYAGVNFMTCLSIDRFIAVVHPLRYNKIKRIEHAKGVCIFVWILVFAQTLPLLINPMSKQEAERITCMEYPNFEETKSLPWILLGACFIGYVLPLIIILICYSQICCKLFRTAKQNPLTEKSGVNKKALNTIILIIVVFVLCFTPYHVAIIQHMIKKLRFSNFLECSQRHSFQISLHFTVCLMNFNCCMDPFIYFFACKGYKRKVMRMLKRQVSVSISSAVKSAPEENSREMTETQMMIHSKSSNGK
CCR6 antag = CCR6 receptor antagonists, primary screen, cell-based, CHO-K1, luminescence, beta-arrestin, uHTS. CHO-K1 CCR6 PathHunter beta-arrestin, CCL20-stimulated. inhibition, % at 20 µM. 0.49% of 340,000 active. AID 493098, 2011;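 active means compounds whose inhibition of the agonist-driven luminescence signal at 20 µM reaches about 50%, limit read from the data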;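 further: cells stimulated with CCL20 at 14 nM final; plate controls were DMSO with CCL20 for no effect and DMSO without agonist for full effect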
CXCR6 inh = CXCR6 receptor inhibitors, primary screen, cell-based, beta-arrestin, luminescence, CHO-K1 PathHunter, 1536-well. inhibition, % at 20 µM. 0.36% of 360,000 active. AID 602244, 2012; in the data active means inhibition above about 34%, passing the limit was not always enough;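 further: antagonist mode with CXCL16 agonist at 10 nM final; 0% = 10 nM CXCL16 with DMSO and 100% = unstimulated wells without agonist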
APJ agonist = agonists of human apelin receptor APJ, primary screen, CHO-K1 cells, PathHunter beta-arrestin, luminescence; P35414; 0% DMSO wells, 100% apelin; activation, % at 20 µM; 0.11% of 330,000 active; AID 2520, 2010;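 active means activation more than six SD over the plate average, tested at 20 µM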;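 further: 0% = DMSO alone and 100% = apelin-13 at 10 nM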
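Material: CHO-K1 APJ beta-arrestin complementation cell line; Input: cell density 1000 per well; Incubation: compound stimulation 90 min at 25 °C, detection 60 min; Signal: luminescence from split beta-galactosidase complementation, Galacton Star/Emerald II substrate; Controls: DMSO-only wells as negative, 10 nM Apelin-13 as positive control.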
EBI2 antag conf = EBI2 antagonist hit retest, beta-arrestin, confirmation, cell-based, single concentration, luminescence, 7a,25-OHC stimulation; shares compounds with EBI2 block; 7a,25-OHC antagonism; inhibition, % at 5 µM; 29% of 2,400 active;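 active means inhibition of at least 50%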
EBI2 ag = EBI2 agonist activity of antagonist hits, confirmation, counter-screen for EBI2 antagonist project, cell-based, single concentration, agonist mode, luminescence | shares compounds with EBI2 block | EBI2-expressing cells, 60 min; 0% vehicle, 100% 7α,25-dihydroxycholesterol control | activation, % at 5 µM | 2,400 tested, under 10 active | AID 652000, 2013;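 active means activation of at least 50%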
bGal cs = E. coli beta-galactosidase enzyme inhibition, confirmation, counter-screen for EBI2 antagonist project, biochemical, luminescence, single concentration; shares compounds with EBI2 block; purified beta-galactosidase, luminescent Galacton Star, 15 min; inhibition, % at 5 µM; 1% of 2,400 active;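 active means replicate-average signal at least 3 plate SD below neutral wells, shown as high inhibition, flagging enzyme-inhibiting false positives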;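 further: 0% = DMSO wells with enzyme and 100% = wells lacking enzyme; higher means stronger loss of beta-gal luminescence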
Starred values were filed as active, the others as inactive; . = not tested or not shown. An excerpt weighted towards active compounds, which were near 1.5% of everything screened.

SMILES	APJ antag	EBI2 block	CCR6 antag	CXCR6 inh	APJ agonist	EBI2 antag conf	EBI2 ag	bGal cs
CCn1c(O)c(/C=C2\C=Nc3ccccc32)sc1=Nc1ccccc1	-1	53*	2	6	2	38	0	2
O=C(NCCOc1ccc(Cl)cc1)C1CCCCC1	-2	61*	11	-6	-2	30	0	11
COc1cc(C(=O)N2CCC2(C)C(=O)O)cc(OC)c1OC (stereo not given)	.	-7	.	-7	.	.	.	.
Cc1c(CC(=O)NCC(=O)NCC(=O)N[C@@H](Cc2ccccc2)C(=O)O)c(=O)oc2c(C)c(O)ccc12	.	-10	.	-6	.	.	.	.
CCOC(=O)C1=C(O)/C(=C/c2cc(OC)c(O)c(OC)c2)SC1=Nc1ccc(OC)cc1	.	49*	21	13	.	49	2	14
O=C(NCCOc1ccc(Cl)cc1)c1cccc(S(=O)(=O)N2CCCC2)c1	15	56*	15	-6	-2	47	-1	-10
O=C(COc1ccc(Cl)cc1)N1CCN(C(=O)c2cccs2)CC1	-7	80*	9	10	-1	49	0	7
Cc1ccc(NC(=O)CN(Cc2ccco2)Cc2ccccc2O)cc1C	9	20	18	8	0	.	.	.
CN(NC(=O)C(=O)NCc1ccco1)C(=O)Nc1ccc(Cl)cc1	.	9	.	-3	.	.	.	.
OCCCNc1cc(-c2ccccc2)nc2cc(-c3ccc(F)cc3)nn12	-10	55*	-14	-4	3	49	-1	-6
COc1cc2nc(CN3CCN(S(=O)(=O)c4c(F)cccc4F)CC3)[nH]c(=O)c2cc1OC	7	36	15	0	0	.	.	.
CC(=O)c1cc2c(cc1C)CCCC2(C)C	.	-7	-3	-7	.	.	.	.
O=C(Nc1c(-c2ccccc2)[nH][nH]c1=O)c1cccs1	.	-1	.	.	.	.	.	.
O=c1[nH]c(CN2CCN(S(=O)(=O)c3cccs3)CC2)nc2c(Br)cc(Br)cc12	-18	54*	16	8	3	22	0	5
O=S1(=O)CC(N2CCCC2)CN1Cc1cn(Cc2ccccc2)nn1 (stereo not given)	.	-17	.	0	.	.	.	.
FC(F)(F)c1cnc(N2CCC(=NOCc3ccc(Cl)cc3)CC2)c(Cl)c1	12	54*	30	6	0	7	0	8
O=C(c1ccc(F)cc1)N1CCN(S(=O)(=O)c2ccc3c(c2)OCCO3)CC1	.	8	.	1	.	.	.	.
CCOc1ccccc1OCCCC(=O)N1CCN(S(=O)(=O)c2cccc(F)c2)CC1	1	-4	3	-2	-2	.	.	.
COc1ccc(S(=O)(=O)Nc2ccc3c(c2)C(=O)N([C@H](C)CO)C[C@H](C)[C@@H](CN(C)S(=O)(=O)c2cccs2)O3)cc1	5	4	10	1	-2	.	.	.
CCc1cc2cc(C(=O)N3CCN(c4ccccc4)CC3)sc2s1	7	83*	-14	-2	-6	46	-2	-15
COc1cccc(CNC(=O)[C@@H]2CCCN2C(=O)[C@@H]2CCCN2C(=O)OC(C)(C)C)c1	.	-3	.	-8	.	.	.	.
COCCNc1nc(-c2ccc(OC)cc2C)c2sc(-c3ccccc3)cc2n1	.	42*	.	6	.	19	-1	-13
CN(C)c1ccc(/C=C2\SC(=S)N(Nc3ncc(C(F)(F)F)cc3Cl)C2=O)cc1	33	26	36	29	-7	.	.	.
FCCCOc1ccc(/C=N/OCc2ccc(Cl)cc2)cc1	13	60*	24	4	0	23	1	3
CC1CC(C)CN(S(=O)(=O)N2CCCC(C(=O)NCCc3ccc(Cl)cc3)C2)C1 (stereo not given)	-11	57*	22	-2	-2	52*	-1	-18
SMILES	APJ antag	EBI2 block	CCR6 antag	CXCR6 inh	APJ agonist	EBI2 antag conf	EBI2 ag	bGal cs
CCc1nc2c(OCC=C(C)C)cccn2c1N(C)C(=O)c1ccc(OC)cc1	.	5	.	-1	.	.	.	.
O=C(Nc1ccc2c(c1)OCO2)N1CCN(S(=O)(=O)c2ccc(Cl)cc2)CC1	-2	48*	-7	-9	-4	27	-1	-13
N#Cc1ccc(C(=O)Nc2ccc3ccccc3c2)cc1	1	60*	4	-4	-1	51*	3	1
O=C(CCC1CCCC1)N1CCN(C(=O)COc2ccccc2)CC1	-23	28	-19	8	-1	.	.	.
Fc1ccc(Nc2ccc(-c3ccc(F)cc3)nn2)cc1	-14	60*	8	-1	-2	28	-1	-7
CCOc1ncccc1C(=O)Nc1ccc(C(=O)Nc2ccc(OC)cc2)cc1	4	57*	4	17	-7	31	2	1
COC(=O)c1ccc(C2C(Oc3ccccc3)C(=O)N2CCc2ccc(F)cc2)cc1 (stereo not given)	-11	53*	-5	-9	1	32	0	5
CCN1C(=O)/C(=C\C=C\c2ccccc2[N+](=O)[O-])SC1=S	-48	17	13	0	4	.	.	.
CCOCCCNS(=O)(=O)c1ccc(NC(=O)C2CC(=O)N(c3ccc(C)cc3)C2)cc1 (stereo not given)	3	65*	20	-4	-2	39	-2	-12
Cc1cc(C)c(S(=O)(=O)Nc2ccccc2-c2ccccc2)c(C)c1	-7	57*	29	-1	-2	28	0	7
COc1ccc([C@H]2CC(=O)C=C(c3cccc(OC(F)(F)F)c3)C2)cc1	-6	7	11	7	-1	.	.	.
